PKD1 kinase inh – blocks activity of human protein kinase D1. Q15139. PKD1 kinase fluorescence polarization assay. inhibition, % (no concentration beside the values). 200,000 tested, 0.056% active. AID 797
Runt-SMMHC FRET – inhibitors of human RUNX1 Runt domain binding to CBFb-SMMHC. Cerulean-Runt/Venus-CBFb-SMMHC FRET ratio 530/480, 1 h. inhibition, % at 20 µM. 220,000 tested, 0.74% active. AID 1434. Q01196+Q13951;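 active means mean inhibition across duplicate retests at 20 µM reaching about 50%, limit read from the data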;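 further: inhibitors lower the FRET ratio by blocking Runt binding to CBFb-SMMHC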
MEX-5 binding – C. elegans MEX-5 TCR-2 RNA binding activity; Q9XUB2; MEX-5/FITC-TCR2 RNA binding, fluorescence polarization; stronger effect = lower value; activity score (negative = inhibition of binding), % at 10 µM; 300,000 tested, 0.38% active; AID 1832;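 active means inhibition past about -25% in most replicates, and total fluorescence under double the plate's negative control median, limit read from the data; inconclusive means replicates evenly split on the limit, or fluorescence at least double controls; inactive means too little inhibition in most replicates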
EBV gp42 block – blocks Epstein-Barr virus glycoprotein 42 binding. AID 1085. inhibition, % (tested at 21.74 µM). Q1HVG2. Fluorescence polarization binding assay, mP read-out. 220,000 tested, 0.42% active
Target sequence (Q1HVG2 whole entry, looked up): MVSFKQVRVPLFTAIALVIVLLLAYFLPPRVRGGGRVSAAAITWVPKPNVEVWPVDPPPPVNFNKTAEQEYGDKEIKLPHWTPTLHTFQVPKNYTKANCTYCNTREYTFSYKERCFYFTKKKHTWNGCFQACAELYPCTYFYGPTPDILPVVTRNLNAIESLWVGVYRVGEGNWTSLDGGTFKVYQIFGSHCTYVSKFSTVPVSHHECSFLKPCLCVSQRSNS
RanGTP-Imp inh – disruptors of Ran-importin-beta complex formation – biochemical, FRET, CFP-Ran, YFP-importin-beta, homogeneous, primary screen. cell-free CFP-Ran/YFP-importin-beta FRET ratio. inhibition, % (test concentration not listed). 300,000 tested, 1.1% active;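 active means more than half of the replicate wells show a fall in the fluorescence ratio signal beyond about 16%, limit read from the data, passing the limit was not always enough; inconclusive means exactly half of the replicate wells pass the set limit; inactive means fewer than half of replicates pass the limit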
Runt-CBFb FRET – Runt domain-CBFb interaction inhibition | 220,000 tested, 0.46% active | Cerulean-Runt/Venus-CBFb FRET ratio 530/480, 1 h | AID 1496 | inhibition, % at 20 µM | Q01196+Q13951;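 active means inhibition over about 50% at 20 µM in the single-dose screen, limit read from the data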
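Assay system: Cerulean-Runt domain fusion protein, energy donor; Signal: fluorescence energy transfer, 422 nm excitation, 530/480 nm emission; Timing: 1 h compound exposure, room temperature; Control set: unlabeled CBFb; Medium: Tris buffer pH 7.5 with salts and BSA; Compound: single test concentration of 20 µM, 1% DMSO final; Probe or stimulus: Venus-CBFb 100 nM.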
PKD FP artifact – interferes with fluorescence polarization in PKD inhibitor counter-screen; shares compounds with PKD1 kinase inh; AID 1315; PKD1 FP assay interference counter-screen; 85 tested, under 10 active; inhibition, % at 10 µM; call rule not given here
RUNX1 CBFb TR – Runt-CBFb binding inhibition; shares compounds with Runt-CBFb FRET; TR-FRET RUNX1 Runt domain-CBFb binding; inhibition, % at 20 µM; 480 tested, 20% active; in the data active means inhibition above about 40%
Large screens that a line does not name were inactive (follow-up assays come after a bar, where shown). This is a sample that favours compounds with a hit; in the whole collection about 2% have one here. Unless noted, no stated cut-off is given here; in the data, active means inhibition above about 50%; inactive means the rest.

Cc1ccccc1C1C(C#N)=C(N)N(N(C)C)C2=C1C(=O)CC(C)(C)C2 (stereo not drawn)	none (no result: PKD1 kinase inh, Runt-SMMHC FRET, EBV gp42 block, Runt-CBFb FRET)
CCN1CCN(C(=O)c2cccc(OC3CCN(S(C)(=O)=O)CC3)c2)[C@@H](C)C1=O	none (no result: PKD1 kinase inh, Runt-SMMHC FRET, EBV gp42 block, Runt-CBFb FRET)
COCC(C)NC(=O)C(C)N1c2cccc3cccc(c23)S1(=O)=O (stereo not drawn)	none (no result: PKD1 kinase inh, Runt-SMMHC FRET, EBV gp42 block, Runt-CBFb FRET)
CCCCc1nc(SCC(=O)Nc2cccc(Cl)c2)n[nH]1	RanGTP-Imp inh inconclusive (no result: PKD1 kinase inh, Runt-SMMHC FRET, EBV gp42 block, Runt-CBFb FRET)
Cn1c(OCc2cccnc2)nc2c1c(=O)n(Cc1ccc(Br)cc1)c(=O)n2C	PKD1 kinase inh 97 | PKD FP artifact inactive
C[C@@H]1CN=C2N(CCNC(=O)CCC3CCCCC3)[C@H](Cc3ccc(O)cc3)CN21	none
Cc1cc(C)c2c(N)c(C(=O)Nc3nccs3)sc2n1	Runt-CBFb FRET 56 | RUNX1 CBFb TR inactive
CCCOc1cccc(C(=O)Nc2ccc3c(c2)OCCO3)c1	none (no result: PKD1 kinase inh, Runt-SMMHC FRET, EBV gp42 block, Runt-CBFb FRET)
COc1ccc(C(=O)NCCn2cc(SCC(=O)NCC3CCCO3)c3ccccc32)cc1OC (stereo not drawn)	none (no result: PKD1 kinase inh, Runt-SMMHC FRET, EBV gp42 block, Runt-CBFb FRET)
COC(=O)c1cccc2c1-c1ccccc1/C2=N/O	PKD1 kinase inh 70 | PKD FP artifact inactive
O=C(CSc1nc2ccccc2o1)c1cc2ccccc2oc1=O	none (no result: MEX-5 binding, RanGTP-Imp inh)
Cn1c(=O)[nH]c(=O)c2c1nc(NC1CCCCC1)n2CC(=O)NC1CCCCC1	PKD1 kinase inh 101 (no result: MEX-5 binding, RanGTP-Imp inh) | PKD FP artifact inactive
CCCCn1c(N)c(N(CC(C)C)C(=O)c2ccc(-c3ccc(C(C)=O)cc3)o2)c(=O)[nH]c1=O	none (no result: PKD1 kinase inh, Runt-SMMHC FRET, EBV gp42 block, Runt-CBFb FRET)
O=C(CN1CCCCC1)NCC1(c2ccccc2)CCCC1	none (no result: Runt-SMMHC FRET, Runt-CBFb FRET)
Cc1c(C(=O)N/N=C/c2ccc(O)c(Br)c2)sc(N)c1C#N	PKD1 kinase inh 76 (no result: MEX-5 binding, RanGTP-Imp inh) | PKD FP artifact inactive
Cn1c(=O)c(NCCO)c2c3c(cccc31)C(=O)c1ccccc1-2	PKD1 kinase inh 144 (no result: MEX-5 binding) | PKD FP artifact 100
COc1ccc2nc3sc(C(=O)NCCCN4CCc5ccccc5C4)cc3cc2c1	PKD1 kinase inh 56 | PKD FP artifact inactive
CC1CC(C)CN(C(=O)CSc2nnc(N)s2)C1 (stereo not drawn)	RanGTP-Imp inh inconclusive (no result: PKD1 kinase inh, Runt-SMMHC FRET, EBV gp42 block, Runt-CBFb FRET)
C=CCn1c(SC(C)C(=O)NCc2ccc3c(c2)OCO3)nnc1C1CCCCC1 (stereo not drawn)	PKD1 kinase inh 97 | PKD FP artifact inactive
COCC(C)n1c(C)cc(C(=O)COC(=O)c2nc3nc(C)cc(C)n3n2)c1C (stereo not drawn)	PKD1 kinase inh 98 | PKD FP artifact inactive
COc1ccc(CNC(=O)Cn2cccc2C(=O)c2ccccc2)cc1	none (no result: PKD1 kinase inh, Runt-SMMHC FRET, EBV gp42 block, Runt-CBFb FRET)
O=C(Nc1ccc(CN2CCOCC2)cc1)c1ccc(-c2cccc(Cl)c2)o1	PKD1 kinase inh 86, RanGTP-Imp inh inconclusive | PKD FP artifact inactive
COc1ccc(CNC(=O)CCC2N=C3c4ccccc4N=C(SCC(=O)NCC4CCCO4)N3C2=O)cc1 (stereo not drawn)	none (no result: PKD1 kinase inh, Runt-SMMHC FRET, EBV gp42 block, Runt-CBFb FRET)
CCOC(=O)c1[nH]c2cc(OC)c(OC)cc2c1NC(=O)CN1CCN(C)CC1	PKD1 kinase inh 76 (no result: MEX-5 binding, RanGTP-Imp inh) | PKD FP artifact inactive
CC1CCCC(C)N1C(=O)Cn1cc(/C=C2/C(=O)Nc3ccccc32)c2ccccc21 (stereo not drawn)	PKD1 kinase inh 51 | PKD FP artifact inactive
CCCCn1c(=O)[nH]c2nc3cc(N)ccc3nc2c1=O	PKD1 kinase inh 60, EBV gp42 block 174 (no result: MEX-5 binding, RanGTP-Imp inh) | PKD FP artifact inactive
CN(C(=O)c1cc2c(s1)-c1ccccc1S(=O)(=O)C2)c1ccccc1	none (no result: PKD1 kinase inh)
CC(NC(=O)COC(=O)/C=C/c1ccco1)c1ccccc1 (stereo not drawn)	none
C=CCn1c(SCC(=O)NCc2ccco2)nc2sc3c(c2c1=O)CCCC3	none
CCO[C@@H]1OC(C(=O)O)=C[C@H](c2ccc(C(F)(F)F)cc2)[C@H]1CCCO	none
Cc1c(N/N=C(\C#N)C(=O)c2ccc(Cl)cc2)c(=O)n(-c2ccccc2)n1C	PKD1 kinase inh 62 | PKD FP artifact inactive

High-throughput results deposited in PubChem BioAssay by several laboratories.
